Experimental data reported in ChEMBL document CHEMBL3792368, “Design, synthesis, and in vitro and biological evaluation of potent amino acid-derived thiol inhibitors of the metallo-β-lactamase IMP-1” (Eur J Med Chem, 2016).
The source made the active and inactive calls. The rule behind the calls is not given here.

Columns and labels:
Pseudomonas aeruginosa [1] = assay: Uncompetitive inhibition of Pseudomonas aeruginosa 101/1477 IMP-1 expressed in Escherichia coli BL21(DE3) using benzylpenicillin as substrate assessed as residual activity measured for 5 mins by UV multiplate spectrophotometry
Outline: (§1)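 IMP-1 lacking the first 21 signal-peptide residues, expressed and purified by a previously published protocol. Kinetic assays were run at pH 7 and read out as residual enzyme activity. The chromogenic cephalosporin CENTA was not used as substrate because thiol inhibitors react with it.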

Pseudomonas aeruginosa [2] = assay: Competitive inhibition of Pseudomonas aeruginosa 101/1477 IMP-1 expressed in Escherichia coli BL21(DE3) using benzylpenicillin as substrate assessed as residual activity measured for 5 mins by UV multiplate spectrophotometry; outline: as §1
[3] = Competitive inhibition of IMP-1 (unknown origin)
Enterobacter cloacae [4] = assay: Inhibition of IMP-4 in Enterobacter cloacae ECL1 assessed as imipenem MIC at 50 mM (reference value: 1.5 ug/ml)
Escherichia coli BL21 [5] = assay: Inhibition of IMP-1 in Escherichia coli BL21 assessed as reduction of imipenem MIC at 50 mM relative to control
Enterobacter cloacae [6] = assay: Inhibition of IMP-4 in Enterobacter cloacae ECL2 co-expressing TEM1 assessed as imipenem MIC at 50 mM (reference value: 0.5 ug/ml)
Enterobacter cloacae [7] = assay: Inhibition of IMP-4 in Enterobacter cloacae ECL1 assessed as reduction of imipenem MIC at 50 mM relative to control
Enterobacter cloacae [8] = assay: Inhibition of IMP-4 in Enterobacter cloacae ECL2 co-expressing TEM1 assessed as reduction in imipenem MIC at 50 mM
Escherichia coli BL21 [9] = assay: Inhibition of IMP-1 in Escherichia coli BL21 assessed as imipenem MIC at 50 mM (reference value: 2 ug/ml)

Row | Structure (SMILES) | Kiuc (Pseudomonas aeruginosa [1]) | Kic (Pseudomonas aeruginosa [2]) | other results
1 | O=C(CCCS)N[C@@H](Cc1ccc(O)cc1)C(=O)O | > 1 mM | 5.63 µM | 
2 | O=C(CS)N[C@@H](Cc1ccc(O)cc1)C(=O)O | > 1 mM | 4.55 µM | 
3 | O=C(CCS)N[C@H](Cc1ccccc1)C(=O)O |  |  | Ki [3]: 88 nM
4 | CC(=O)SCC(=O)O | 0.00264 mM | 0.32 µM | 
5 | O=C(CS)N[C@@H](Cc1c[nH]c2ccccc12)C(=O)O | > 1 mM | 0.47 µM | 
6 | O=C(CCCS)N[C@@H](Cc1c[nH]c2ccccc12)C(=O)O | > 1 mM | 8.62 µM | 
7 | O=C(CS)N[C@@H](Cc1ccc(OCc2ccccc2)cc1)C(=O)O | > 1 mM | 0.086 µM | MIC (Enterobacter cloacae [4]): 0.38 µg/mL; fold change (FC) (Escherichia coli BL21 [5]): 5.2; MIC (Enterobacter cloacae [6]): 0.5 µg/mL; fold change (FC) (Enterobacter cloacae [7]): 3.9; inhibition (Enterobacter cloacae [8]): inactive; MIC (Escherichia coli BL21 [9]): 0.38 µg/mL

Now from value to compound, other results behind:

Row | Kiuc (Pseudomonas aeruginosa [1]) | Kic (Pseudomonas aeruginosa [2]) | Structure (SMILES) | other results
8 | > 1 mM | 5.85 µM | O=C(CCCS)N[C@@H](Cc1ccc(OCc2ccccc2)cc1)C(=O)O | 
9 | > 1 mM | 9.39 µM | O=C(CCS)N[C@@H](Cc1ccc(OCc2ccccc2)cc1)C(=O)O | 
10 | > 1 mM | 0.25 µM | O=C(CS)N[C@@H](Cc1ccccc1)C(=O)O | 
11 | > 1 mM | 2.82 µM | O=C(CCCS)N[C@@H](Cc1ccccc1)C(=O)O | 
12 | > 1 mM | 5.02 µM | O=C(CCS)N[C@@H](Cc1c[nH]c2ccccc12)C(=O)O | 
13 | 0.0602 mM | 1.45 µM | O=C(CCS)N[C@@H](Cc1ccccc1)C(=O)O | 
14 | > 1 mM | 5.18 µM | O=C(CCS)N[C@@H](Cc1ccc(O)cc1)C(=O)O | 
